Columns and labels:
[1] = 10-day daily IP administration, body weight; format: in vivo, C57BL/6 mice
Procedure, shortened: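 Body weights were recorded daily and again on day 11, before euthanasia. Mice were C57BL/6 of both sexes (7–12 weeks; n = 8 per group, equal males and females), with sex data combined. Dosing was IP once daily for 10 days with vehicle (DMSO diluted 10%/90% vol/vol in 0.5% Methocel/0.9% NaCl) or test compound. Groups were compared by ANOVA followed by unpaired t test.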

[2] = tested on: IL-1β, IL-6, and TNFα in total lung homogenates; assay: 10-day daily IP administration, lung cytokines by ELISA; format: in vivo, C57BL/6 mice; settings: 20.0 mg/kg IP daily for 10 days, day 11, vs vehicle
Procedure, shortened: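 On day 11, IL-1β, IL-6 and TNFα were measured by mouse ELISA kits in total lung homogenates. Mice were C57BL/6 of both sexes (7–12 weeks; n = 8 per group), given daily IP vehicle (DMSO/0.5% Methocel in 0.9% NaCl, 10%/90% vol/vol) or test compound for 10 days. Analysis was ANOVA followed by unpaired t test.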

[3] = tested on: Col1a1 and Fn mRNA in total lung RNA; assay: 10-day daily IP administration, lung extracellular matrix mRNA by qPCR; format: in vivo, C57BL/6 mice; settings: 20.0 mg/kg IP daily for 10 days, day 11, vs vehicle
Procedure, shortened: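 Lung tissue was taken on day 11, after 10 days of daily IP vehicle (DMSO/0.5% Methocel-saline) or test compound in male and female C57BL/6 mice (n = 8 per group). Tissue was lysed and RNA purified with genomic DNA removal. cDNA was made with oligo(dT) plus random hexamers, then SYBR green real-time PCR was run. Col1a1 and Fn were expressed as ratios to B2M.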

[4] = 10-day daily IP administration, serum chemistry; format: in vivo, C57BL/6 mice; settings: 20.0 mg/kg IP daily for 10 days, day 11, vs vehicle
Procedure, shortened: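 Serum was prepared from postmortem blood on day 11 and analysed on a chemistry analyser per the manufacturer's instructions. Mice were C57BL/6 of both sexes (7–12 weeks; n = 8 per group), dosed IP daily for 10 days with vehicle (DMSO/0.5% Methocel in 0.9% NaCl, 10%/90% vol/vol) or test compound. Analysis was ANOVA, then unpaired t test.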

[5] = 10-day daily IP administration, complete blood count; format: in vivo, C57BL/6 mice; settings: 20.0 mg/kg IP daily for 10 days, day 11, vs vehicle
Procedure, shortened: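 Blood was collected postmortem on day 11 and run on a veterinary haematology analyser for complete blood count. Mice were male and female C57BL/6 (7–12 weeks; n = 8 per group), dosed IP daily for 10 days with vehicle (DMSO/0.5% Methocel in saline, 10%/90% vol/vol) or test compound. Analysis was ANOVA, then unpaired Student t test.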

lung, liver, and kidney = assay: 10-day daily IP administration, H&E histology scoring; format: in vivo, C57BL/6 mice; settings: 20.0 mg/kg IP daily for 10 days, all parameters
Procedure, shortened: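 Male and female C57BL/6 mice (7–12 weeks; n = 8 per group, equal sexes) got IP vehicle (DMSO then 0.5% Methocel in 0.9% NaCl, 10%/90% vol/vol) or test compound daily from day 0 for 10 days. On day 11, organs were fixed in 10% neutral formalin and paraffin-embedded. 5 μm H&E sections were graded blindly by a pathologist over the whole section area.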

[6] = Solubility in water or saline; format: physicochemical
EphB2 = settings: cited from earlier work
[7] = within normal published parameters

CCN1CCN(Cc2ccc(NC(=O)c3ccc(C)c(NC(=O)c4cncc(-c5cccs5)c4)c3)cc2C(F)(F)F)CC1 [ALW-II-41-27]
daily and ending weight loss ([1]; 20.0 mg/kg IP daily for 10 days, vs vehicle): no significant changes | tolerability ([1]; 20.0 mg/kg IP once a day in mice): well tolerated | IL-1β in whole-lung lysates [2]: No significant alterations | IL-6 in whole-lung lysates [2]: No significant alterations | TNF-α in whole-lung lysates [2]: No significant alterations | Col1a1 mRNA expression (ratio to B2M) in lung [3]: no significant differences | Fn mRNA expression (ratio to B2M) in lung [3]: no significant differences | serum chemistry parameters other than creatinine [4]: no significant changes | CBC parameters other than NEU and RBC [5]: no significant differences | neutrophil (NEU) count [5, 7]: significantly higher | red blood cell (RBC) count [5, 7]: significantly higher | histology score (0 normal to 4+), lung, liver, and kidney (lung, liver, and kidney): 0 | solubility in water or saline [6]: lack of solubility | inhibition of the Ephrin receptor EphB2 (EphB2): shown to inhibit
